Experimental data from ChEMBL document CHEMBL1138739, “Synthesis, nicotinic acetylcholine receptor binding, and antinociceptive properties of 2'-fluoro-3'-(substituted phenyl)deschloroepibatidine analogues. Novel nicotinic antagonist” (J Med Chem, 2004).
Active and inactive are the calls of the source.

Experiments:
[1] = biological target: Neuronal acetylcholine receptor subunit alpha-7 (Rattus norvegicus, UniProt Q05941); assay: Inhibition of [125I]-iodo-MLA binding to Nicotinic acetylcholine receptor alpha-7 of rat cerebral cortex; format: tissue-based
[2] = species: Mus musculus; assay: Antinociceptive response was determined in mice using tail flick method; format: functional
Outline: (§1)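 Mice; epibatidine analogues given i.t., tail-flick (D'Amour–Smith) latency read 5 min later. Baseline 2–4 s, 10 s cutoff. %MPE = [(test − control)/(10 − control)] × 100. Eight to twelve mice per dose, at least four doses for dose–response; ED50 with confidence limits, or percent effect at a single dose.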

[3] = species: Mus musculus; assay: Antinociceptive response was determined in mice using hot plate flick method; format: functional
Outline: (§2)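 Mice, 8 per dose, given analogues sc and placed on a 55.0 °C hot plate 5 min later. Two control latencies at least 10 min apart, normally 8–12 s. Endpoint is paw lick or jump. %MPE = [(test − control)/(40 − control)] × 100. ED50 with confidence limits, or percent effect at a single dose.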

[4] = test system: Mus musculus; assay: Antinociceptive response was determined in mice at a dose of 10 mg/kg using hot plate flick method; format: functional; outline: as §2
[5] = biological target: Neuronal acetylcholine receptor; alpha4/beta2 (Rattus norvegicus, UniProt P09483+P12390); assay: Inhibition of alpha beta[3H]epibatidine binding to Nicotinic acetylcholine receptor alpha4-beta2 of rat cerebral cortex; format: tissue-based
[6] = test system: Mus musculus; assay: Antinociceptive response was determined in mice at a dose 15 mg/kg using tail flick method; format: functional; outline: as §1
[7] = test system: Mus musculus; assay: Antinociceptive response was determined in mice at a dose of 10 mg/kg using hypothermia method; format: functional
Outline: (§3)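 Rectal temperature in mice by thermistor probe inserted 24 mm, read just before and at several times after sc saline or analogue. ED50 with confidence limits, or change at a single dose.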

[8] = test system: Mus musculus; assay: Percent effect on the body temperature was measured at a dose of 5 mg/kg; format: functional
[9] = species: Mus musculus; assay: Antinociceptive response was determined in mice using spontaneous activity method; format: functional
Outline: (§4)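 Mice given 0.9% saline or analogue sc and put in individual photocell activity cages 5 min later. Beam interruptions counted over the next 10 min. ED50 with confidence limits, or percent effect at a single dose.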

[10] = test system: Mus musculus; assay: Antinociceptive response was determined in mice at a dose 10 mg/kg using tail flick method; format: functional; outline: as §1
[11] = species: Mus musculus; assay: Antinociceptive response was determined in mice using hypothermia method; format: functional; outline: as §3
[12] = test system: Mus musculus; assay: Percent effect on the body temperature was measured at a dose of 1 mg/kg; format: functional
[13] = test system: Mus musculus; assay: Antinociceptive response was determined in mice at a dose of 15 mg/kg using hot plate flick method; format: functional; outline: as §2
[14] = test system: Mus musculus; assay: Percent effect on the body temperature was measured at a dose of 10 mg/kg; format: functional
[15] = test system: Mus musculus; assay: Antinociceptive response was determined in mice at a dose of 10 mg/kg using spontaneous activity method; format: functional; outline: as §4
[16] = test system: Mus musculus; assay: Antinociceptive response was determined in mice at a dose of 1 mg/kg using hot plate flick method; format: functional

Sequence of Neuronal acetylcholine receptor; alpha4/beta2 (P09483 whole entry): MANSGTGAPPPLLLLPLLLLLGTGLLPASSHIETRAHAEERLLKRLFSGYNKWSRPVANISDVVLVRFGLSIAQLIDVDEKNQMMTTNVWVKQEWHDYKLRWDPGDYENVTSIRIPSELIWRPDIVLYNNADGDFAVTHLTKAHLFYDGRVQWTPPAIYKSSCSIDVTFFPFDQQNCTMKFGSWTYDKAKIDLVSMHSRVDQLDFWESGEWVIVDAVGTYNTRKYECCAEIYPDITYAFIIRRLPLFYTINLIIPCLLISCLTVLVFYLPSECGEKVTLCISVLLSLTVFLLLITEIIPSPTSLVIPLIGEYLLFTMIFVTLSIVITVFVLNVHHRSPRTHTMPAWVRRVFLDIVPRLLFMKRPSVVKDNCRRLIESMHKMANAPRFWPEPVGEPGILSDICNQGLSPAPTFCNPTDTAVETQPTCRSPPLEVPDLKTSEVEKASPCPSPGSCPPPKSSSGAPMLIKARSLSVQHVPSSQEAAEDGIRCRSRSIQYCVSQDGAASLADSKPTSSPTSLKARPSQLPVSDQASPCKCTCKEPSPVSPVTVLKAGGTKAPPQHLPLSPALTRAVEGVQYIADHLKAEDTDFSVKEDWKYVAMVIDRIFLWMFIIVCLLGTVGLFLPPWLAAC
Sequence of Neuronal acetylcholine receptor; alpha4/beta2 (P12390 whole entry): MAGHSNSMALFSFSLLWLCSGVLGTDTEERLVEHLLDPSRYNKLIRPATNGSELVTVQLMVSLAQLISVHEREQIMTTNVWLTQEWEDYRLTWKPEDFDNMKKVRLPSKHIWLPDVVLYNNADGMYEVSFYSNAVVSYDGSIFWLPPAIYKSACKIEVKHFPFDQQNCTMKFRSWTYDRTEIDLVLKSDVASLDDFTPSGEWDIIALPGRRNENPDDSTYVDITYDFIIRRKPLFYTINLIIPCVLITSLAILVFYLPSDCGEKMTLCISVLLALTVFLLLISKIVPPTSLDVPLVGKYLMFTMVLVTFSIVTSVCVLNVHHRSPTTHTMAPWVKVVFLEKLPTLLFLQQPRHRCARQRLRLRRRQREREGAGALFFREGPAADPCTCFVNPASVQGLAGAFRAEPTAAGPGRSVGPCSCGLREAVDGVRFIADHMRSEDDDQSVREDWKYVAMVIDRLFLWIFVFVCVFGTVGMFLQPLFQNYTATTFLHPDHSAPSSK
Sequence of Neuronal acetylcholine receptor subunit alpha-7 (Q05941 whole entry): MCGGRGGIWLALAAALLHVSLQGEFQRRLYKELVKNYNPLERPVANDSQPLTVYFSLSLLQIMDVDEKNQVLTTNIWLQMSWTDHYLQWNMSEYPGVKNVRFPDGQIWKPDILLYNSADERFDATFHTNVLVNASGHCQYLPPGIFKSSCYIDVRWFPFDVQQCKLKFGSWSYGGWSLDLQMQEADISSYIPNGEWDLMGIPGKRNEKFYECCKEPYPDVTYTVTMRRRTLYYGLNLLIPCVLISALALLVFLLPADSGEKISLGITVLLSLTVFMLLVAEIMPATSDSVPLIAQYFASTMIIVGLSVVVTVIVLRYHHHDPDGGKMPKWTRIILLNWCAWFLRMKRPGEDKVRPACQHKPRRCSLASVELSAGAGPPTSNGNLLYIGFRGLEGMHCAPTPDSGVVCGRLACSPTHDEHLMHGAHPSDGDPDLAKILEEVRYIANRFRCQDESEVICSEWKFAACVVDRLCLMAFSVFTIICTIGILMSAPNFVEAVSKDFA

SMILES | AD50 [2] | AD50 [3] | ED50 [4] | Ki [5] | ED50 [9] | Response [10] | Response [7] | further results
Fc1ncc(C2CC3CCC2N3)cc1-c1ccccc1 (stereo in doubt; (-)-5a) | 0.08 mg/kg | 0.7 mg/kg | 10 mg/kg | 0.26 nM |  |  |  | Ki [1]: > 2000 nM; Response [6]: 5%; Response ([7]; 10 mg/kg): -0.8%
Nc1cccc(-c2cc(C3CC4CCC3N4)cnc2F)c1 (centres undefined) | 0.009 mg/kg | 0.82 mg/kg | 4 mg/kg | 0.16 nM | 8.5 mg/kg | 1% | 0% | Body temperature [8]: 5%
Clc1ccc([C@H]2C[C@@H]3CC[C@H]2N3)cn1 [(-)-EPIBATIDINE] |  |  |  |  |  |  |  | ED50 [2]: 0.004 mg/kg; ED50 [11]: 0.001 mg/kg; ED50 [3]: 0.004 mg/kg
CN1CCC[C@H]1c1cccnc1 [NICOTINE] |  |  |  |  | 0.5 mg/kg |  |  | ED50 [2]: 1.3 mg/kg; ED50 [11]: 1 mg/kg; ED50 [3]: 0.65 mg/kg
Fc1ccc(-c2cc(C3CC4CCC3N4)cnc2F)cc1 (centres undefined) | 0.0005 mg/kg | 0.23 mg/kg | 15 mg/kg | 0.02 nM | 2 mg/kg | 2% | 10% | Body temperature [12]: inactive
Fc1ncc(C2CC3CCC2N3)cc1-c1ccccc1 (racemic) | 0.5 mg/kg | 1.2 mg/kg |  |  | 4.7 mg/kg |  |  | Ki [1]: > 2000 nM; ED50 ([13]; Mus musculus, read-out: ED50): 4 mg/kg; Response [6]: 3%; Response ([7]; 10 mg/kg): -0.5%
O=[N+]([O-])c1ccc(-c2cc(C3CC4CCC3N4)cnc2F)cc1 (centres undefined) | 0.003 mg/kg | 0.12 mg/kg |  |  | 0.22 mg/kg | 5% |  | Body temperature [12]: 0%
Fc1ncc(C2CC3CCC2N3)cc1-c1ccccc1 (single isomer, unassigned; (+)) | 1 mg/kg | 2.4 mg/kg |  |  |  |  |  | Ki [1]: > 2000 nM; ED50 ([13]; dose 15 mg/kg): 8 mg/kg; Response [6]: 7%; Response ([7]; 10 mg/kg): -0.4%
O=[N+]([O-])c1cccc(-c2cc(C3CC4CCC3N4)cnc2F)c1 (centres undefined) | 0.0005 mg/kg | 0.13 mg/kg | 20 mg/kg | 0.05 nM | 6.5 mg/kg | 3% | 0% | Body temperature [8]: 5%
COc1cccc(-c2cc(C3CC4CCC3N4)cnc2F)c1 (centres undefined) | 0.008 mg/kg | 2 mg/kg | 8 mg/kg | 0.12 nM | 6 mg/kg | 0% | 0% | Body temperature [14]: 0%
Fc1ncc(C2CC3CCC2N3)cc1-c1cccc(Cl)c1 (centres undefined) | 0.01 mg/kg | 0.45 mg/kg | 14 mg/kg | 0.07 nM |  | 3% | 0% | Response [15]: 15%; Body temperature [14]: 0%
COc1ccc(-c2cc(C3CC4CCC3N4)cnc2F)cc1 (centres undefined) | 0.05 mg/kg | 0.52 mg/kg | 16 mg/kg | 0.06 nM | 3.6 mg/kg | 2% | 0% | Body temperature [12]: 10%
Nc1ccc(-c2cc(C3CC4CCC3N4)cnc2F)cc1 (centres undefined) | 0.005 mg/kg | 1.8 mg/kg | 10 mg/kg | 0.09 nM | 6 mg/kg | 2% | 0% | Body temperature [8]: 0%
Fc1cccc(-c2cc(C3CC4CCC3N4)cnc2F)c1 (centres undefined) | 0.005 mg/kg |  |  |  | 0.36 mg/kg |  |  | Body temperature [12]: 0%; ED50 [2]: 3.5 mg/kg; ED50 [11]: 1.8 mg/kg; ED50 [3]: 3.3 mg/kg; AD50 [16]: 20 mg/kg
Fc1ccc(C2CC3CCC2N3)cn1 (centres undefined) |  |  |  | 0.02 nM |  |  |  | 
Fc1ncc(C2CC3CCC2N3)cc1-c1ccc(Cl)cc1 (centres undefined) | 0.0003 mg/kg | 0.26 mg/kg | 7 mg/kg | 0.04 nM |  | 2% | 0% | Response [15]: 50%; Body temperature [14]: 0%
